Test results published in ChEMBL document CHEMBL2086248, “Synthesis of some novel 1-(2-naphthyl)-2-(imidazol-1-yl)ethanone oxime ester derivatives and evaluation of their anticonvulsant activity” (Eur J Med Chem, 2012).
Active and inactive are the calls of the source.

Experiments:
Mus musculus [1] = experiment: Neurotoxicity in mouse assessed as motor impairment at 100 mg/kg, ip after 0.5 hrs by rotarod test; format: toxicity, organism-based; parameters: dose 100 mg/kg, route intraperitoneal; conditions: in vivo
Procedure, shortened: (§1)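 Swiss albino mice (20-24 g) were dosed ip with a suspension in 30% aqueous PEG 400 and tested 0.5 h or 4 h later. They were placed on a knurled wooden rod 1 inch in diameter, rotating at 6 rpm. Toxicity meant failure to stay on the rod for at least 1 min in each of three trials. Scored as number toxic/number tested (4 mice at 0.5 h, 2 at 4 h).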

Mus musculus [2] = experiment: Anticonvulsant activity in mouse assessed as protection against maximal electroshock-induced seizures at 300 mg/kg, ip after 0.5 hrs; format: functional, organism-based; parameters: dose 300 mg/kg
Procedure, shortened: (§2)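 Swiss albino mice (20-24 g) received an ip suspension in 30% aqueous PEG 400 and were tested 0.5 h and 4 h after dosing. Shock was delivered through corneal electrodes from a constant current unit, with 0.9% saline dropped into the eyes first. Protection meant abolition of the hind limb tonic extension. Scored as number protected/number tested, one mouse per dose and time.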

Mus musculus [3] = experiment: Anticonvulsant activity in mouse assessed as protection against subcutaneous pentylenetetrazole-induced seizures at 30 mg/kg, ip after 4 hrs; format: functional, organism-based; parameters: dose 30 mg/kg
Procedure, shortened: (§3)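 Swiss albino mice (20-24 g) were dosed ip with a suspension in 30% aqueous PEG 400 and challenged 0.5 h or 4 h later. Protection meant no threshold seizure (clonic spasms lasting at least 5 s). Scored as number protected/number tested, one mouse per dose and time.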

Mus musculus [4] = experiment: Anticonvulsant activity in mouse assessed as protection against maximal electroshock-induced seizures at 30 mg/kg, ip after 0.5 hrs; format: functional, organism-based; parameters: dose 30 mg/kg; procedure, shortened: as §2
Mus musculus [5] = experiment: Anticonvulsant activity in mouse assessed as protection against subcutaneous pentylenetetrazole-induced seizures at 30 mg/kg, ip after 0.5 hrs; format: functional, organism-based; parameters: dose 30 mg/kg; procedure, shortened: as §3
Mus musculus [6] = experiment: Anticonvulsant activity in mouse assessed as protection against maximal electroshock-induced seizures at 100 mg/kg, ip after 4 hrs; format: functional, organism-based; parameters: dose 100 mg/kg; procedure, shortened: as §2
Mus musculus [7] = experiment: Anticonvulsant activity in mouse assessed as protection against maximal electroshock-induced seizures at 300 mg/kg, ip after 4 hrs; format: functional, organism-based; parameters: dose 300 mg/kg; procedure, shortened: as §2
Mus musculus [8] = experiment: Neurotoxicity in mouse assessed as motor impairment at 30 mg/kg, ip after 0.5 hrs by rotarod test; format: toxicity, organism-based; parameters: dose 30 mg/kg, route intraperitoneal; conditions: in vivo; procedure, shortened: as §1
Mus musculus [9] = experiment: Anticonvulsant activity in mouse assessed as protection against subcutaneous pentylenetetrazole-induced seizures at 100 mg/kg, ip after 4 hrs; format: functional, organism-based; parameters: dose 100 mg/kg; procedure, shortened: as §3
Mus musculus [10] = experiment: Anticonvulsant activity in mouse assessed as protection against subcutaneous pentylenetetrazole-induced seizures at 100 mg/kg, ip after 0.5 hrs; format: functional, organism-based; parameters: dose 100 mg/kg; procedure, shortened: as §3
Mus musculus [11] = experiment: Neurotoxicity in mouse assessed as mortality at 300 mg/kg, ip after 0.5 hrs by rotarod test; format: toxicity, organism-based; parameters: dose 300 mg/kg, route intraperitoneal; conditions: in vivo
Mus musculus [12] = experiment: Anticonvulsant activity in mouse assessed as protection against subcutaneous pentylenetetrazole-induced seizures at 300 mg/kg, ip after 0.5 hrs; format: functional, organism-based; parameters: dose 300 mg/kg; procedure, shortened: as §3
Mus musculus [13] = experiment: Anticonvulsant activity in mouse assessed as protection against maximal electroshock-induced seizures at 30 mg/kg, ip after 4 hrs; format: functional, organism-based; parameters: dose 30 mg/kg; procedure, shortened: as §2
Mus musculus [14] = experiment: Neurotoxicity in mouse assessed as motor impairment at 100 mg/kg, ip after 4 hrs by rotarod test; format: toxicity, organism-based; parameters: dose 100 mg/kg, route intraperitoneal; conditions: in vivo; procedure, shortened: as §1
Mus musculus [15] = experiment: Neurotoxicity in mouse assessed as motor impairment at 30 mg/kg, ip after 4 hrs by rotarod test; format: toxicity, organism-based; parameters: dose 30 mg/kg, route intraperitoneal; conditions: in vivo; procedure, shortened: as §1
Mus musculus [16] = experiment: Neurotoxicity in mouse assessed as mortality at 300 mg/kg, ip after 4 hrs by rotarod test; format: toxicity, organism-based; parameters: dose 300 mg/kg, route intraperitoneal; conditions: in vivo
Mus musculus [17] = experiment: Anticonvulsant activity in mouse assessed as protection against maximal electroshock-induced seizures at 100 mg/kg, ip after 0.5 hrs; format: functional, organism-based; parameters: dose 100 mg/kg; procedure, shortened: as §2
Mus musculus [18] = experiment: Neurotoxicity in mouse assessed as motor impairment at 300 mg/kg, ip after 0.5 hrs by rotarod test; format: toxicity, organism-based; parameters: dose 300 mg/kg, route intraperitoneal; conditions: in vivo; procedure, shortened: as §1
Mus musculus [19] = experiment: Neurotoxicity in mouse assessed as motor impairment at 300 mg/kg, ip after 4 hrs by rotarod test; format: toxicity, organism-based; parameters: dose 300 mg/kg, route intraperitoneal; conditions: in vivo; procedure, shortened: as §1
Mus musculus [20] = experiment: Anticonvulsant activity in mouse assessed as protection against subcutaneous pentylenetetrazole-induced seizures at 300 mg/kg, ip after 4 hrs; format: functional, organism-based; parameters: dose 300 mg/kg; procedure, shortened: as §3

SMILES	Activity (Mus musculus [1])	Activity (Mus musculus [2])	Activity (Mus musculus [3])	Activity (Mus musculus [4])	Activity (Mus musculus [5])	Activity (Mus musculus [6])	Activity (Mus musculus [7])	Activity (Mus musculus [8])	Activity (Mus musculus [9])	Activity (Mus musculus [10])	Activity (Mus musculus [11])	Activity (Mus musculus [12])	Activity (Mus musculus [13])	Activity (Mus musculus [14])	Activity (Mus musculus [15])	Activity (Mus musculus [16])	Activity (Mus musculus [17])	Activity (Mus musculus [18])	Activity (Mus musculus [19])	Activity (Mus musculus [20])
O=C(CCC(=O)c1ccccc1)O/N=C(\Cn1ccnc1)c1ccc2ccccc2c1	Non-toxic	inactive	inactive	Active	inactive	Active	inactive	Non-toxic	inactive	inactive	Toxic	inactive	Active	Non-toxic	Non-toxic	Toxic	Active	–	–	–
COc1cccc(C(=O)O/N=C(\Cn2ccnc2)c2ccc3ccccc3c2)c1	Non-toxic	Active	inactive	inactive	inactive	inactive	inactive	Non-toxic	inactive	inactive	–	inactive	inactive	Non-toxic	Non-toxic	–	inactive	Non-toxic	Non-toxic	inactive
